Reference: PubChem BioAssay
Inconclusive results are not listed.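 Rule for the calls, unless noted: active = viability at or below 27.92% in each of two runs, the all-compound median minus 4 SD; inconclusive = no clear call, values can overlap the other calls; inactive = the rest.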

Legend:
[1] = OD615 S. cerevisiae growth inhibition, permissive medium, pilot counter-assay, permissive growth control for S. cerevisiae lifespan shortening project (AID 705;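 active = growth inhibition above 25% in both replicates, a cutoff set 3 SD above the mean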); settings: OD615, 24 h, at 10 µM, stronger effect = higher value
Summary of the method: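 Material: engineered DeaD yeast; compound dosing: one dose 10 µM, DMSO 0.25% final; measure: yeast growth inhibition indicated by reduced 24 h OD615; detection: OD615 turbidity read; incubation: cells pre-grown 4 h, then 24 h compound exposure, 30 °C humidified; medium: permissive synthetic complete medium with raffinose and galactose carbon sources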

[2] = Restrictive medium S. cerevisiae growth inhibition, OD615, pilot screen of yeast lifespan reduction project, restrictive growth control (AID 706;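 active = growth inhibition above a set limit, 3 SD over mean compound inhibition, in both replicates, cut at about 43% in these data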;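 note: modified DeaD lifespan yeast strain shifted to restrictive glucose medium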); settings: OD615, 48 h, at 10 µM, stronger effect = higher value
Summary of the method: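 material = engineered S. cerevisiae DeaD strain | medium = glucose-based CSMM-D restrictive medium | times = 4 h pre-incubation, 48 h exposure at 30 °C | technique = OD615 absorbance reading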

[3] = viability gain of MRP-1-high H69AR cells under doxorubicin, pilot screen, MRP-1 activator project, CellTiter-Glo, duplicate (AID 807;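 active = viability increase at or above a cutoff of the median across tested compounds plus 3 SD, cut at about 8.5% in these data, passing the limit was not always enough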;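 note: compound pretreatment 18-22 h then 72 h combined with doxorubicin; 0% = doxorubicin alone and 100% = vehicle without doxorubicin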); settings: H69AR viability with doxorubicin, CellTiter-Glo luminescence; at 10 µM; stronger effect = higher value
[4] = growth suppression of beta-catenin knockout HCT116, pilot screen, human colon tumor cells (AID 823;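 active = cell viability at or below a set limit in both duplicate runs, the limit being the all-compound median minus 4 SD, cut at about 23% in these data, passing the limit was not always enough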;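 note: 0% = wells killed by 20 µM Hyamine and 100% = untreated DMSO cell wells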); settings: CellTiter-Glo, 60 h, at 10 µM, stronger effect = lower value
[5] = growth suppression of PTEN-deleted HCT116, pilot screen, cell-based, HCT116 clonal line, CellTiter-Glo (AID 824); settings: 60 h, at 10 µM, stronger effect = lower value;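 note: 0% = 20 µM Hyamine control and 100% = vehicle cell control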
[6] = RAM signaling pathway blockade in yeast – S. cerevisiae, Pdr1DBD-CYC8 efflux-inhibited sensitized strain, primary screen (AID 1298;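 active = RAM network inhibition above 8.4% in each of two replicates, 3 SD over the compound average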;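 note: 0% = DMSO untreated cells without growth and 100% = 10 µM 1-NA-PP1 full growth; higher means more yeast growth rescued from 5-FOA killing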); settings: S. cerevisiae cbk1-as DSE1-URA3 strain, 5-FOA growth OD615, 2 d; at 50 µM; stronger effect = higher value

COc1ccccc1-c1cc(C(F)(F)F)nc(N2CCOCC2)n1
inactive: growth inhibition [1] -8.95% | growth inhibition [2] -13.9% | viability increase [3] -0.29% | viability [4] 78.8% | viability [5] 82.5% | RAM network inhibition [6] 7.23%

CCCc1cc(C(=O)NCCc2ccc(OC)c(OC)c2)no1
inactive: growth inhibition [1] 1.33% | growth inhibition [2] 4.92% | viability increase [3] -1.89% | viability [4] 106% | viability [5] 97.2% | RAM network inhibition [6] 3.29%

CSc1cccc(NS(=O)(=O)c2ccc3c(c2)oc(=O)n3C)c1
inactive: growth inhibition [1] -0.15% | growth inhibition [2] 7.23% | viability increase [3] -1.75% | viability [4] 85.3% | viability [5] 81% | RAM network inhibition [6] 4.49%

CCOC(=O)CNc1nc(C(C)(C)C)nc2c1nnn2Cc1ccccc1Cl
inactive: growth inhibition [1] 1.73% | growth inhibition [2] -3.68% | viability increase [3] -1.19% | viability [4] 78% | viability [5] 76.2% | RAM network inhibition [6] 9.74%

CCOc1ccc(C2Oc3nc(SC)nnc3-c3ccccc3N2C(C)=O)cc1OC (stereo not given)
inactive: growth inhibition [1] 6.18% | growth inhibition [2] 4.39% | viability increase [3] -2.28% | viability [4] 109% | viability [5] 99.8% | RAM network inhibition [6] 4.23%

COc1ccc(-n2c(SCC(=O)Nc3ccc4c(c3)OCO4)nc3c(c2=O)SCC3)cc1
inactive: growth inhibition [1] -15.7% | growth inhibition [2] -12.5% | viability increase [3] -2.51% | viability [4] 98.2% | viability [5] 81.2% | RAM network inhibition [6] 8.27%

CCOC(=O)c1c(NC(=O)c2ccc(Br)o2)sc(C)c1CC
inactive: growth inhibition [1] 1.51% | growth inhibition [2] -8.3% | viability increase [3] -0.6% | viability [4] 73.8% | viability [5] 70.3% | RAM network inhibition [6] 9.97%

COCCCNc1nc2c(c(=O)[nH]c(=O)n2C)n1CC(O)COc1ccccc1C (stereo not given)
inactive: growth inhibition [1] -1.92% | growth inhibition [2] -7.5% | viability increase [3] -2.64% | viability [4] 98.9% | viability [5] 101% | RAM network inhibition [6] 3.44%

COc1ccc(-c2nc(CS(=O)CC(=O)NCc3ccc(Cl)cc3)c(C)o2)cc1 (stereo not given)
inactive: growth inhibition [1] -11.9% | growth inhibition [2] 4.36% | viability increase [3] 0.16% | viability [4] 72.4% | viability [5] 79.9% | RAM network inhibition [6] 7.34%

CCCCCOC(=O)CSc1nc2c(c(=O)[nH]c(=O)n2C)n1Cc1ccc(Cl)cc1
inactive: growth inhibition [1] 11.9% | growth inhibition [2] 23.6% | viability increase [3] -3.26% | viability [4] 93.2% | viability [5] 84.7% | RAM network inhibition [6] 2.16%

Cn1c(Cn2c(=O)sc3ccccc32)nnc1SCC(=O)Nc1ccc(F)cc1
inactive: growth inhibition [1] -6.3% | growth inhibition [2] -13.1% | viability increase [3] -0.7% | viability [4] 105% | viability [5] 97.8% | RAM network inhibition [6] 5.95%

CC(=O)c1cccc(NC(=O)CCS(=O)(=O)c2cccc3nonc23)c1
inactive: growth inhibition [1] -9.88% | growth inhibition [2] -7.91% | viability increase [3] -3.46% | viability [4] 93.5% | viability [5] 93.2% | RAM network inhibition [6] 3.02%

Cc1cc(Nc2cccc(Cl)c2)n2ncnc2n1
inactive: growth inhibition [1] -2.62% | growth inhibition [2] 7.42% | viability increase [3] -2.08% | viability [4] 95.9% | viability [5] 98.7% | RAM network inhibition [6] 1.67%

COc1ccccc1-c1nc(-c2ccc(Br)cc2)no1
inactive: growth inhibition [1] 4.16% | growth inhibition [2] -2.73% | viability increase [3] -3.88% | viability [4] 84.2% | viability [5] 94.1% | RAM network inhibition [6] 5.02%

c1ccc(-c2nc(CSc3nnnn3-c3ccccc3)cs2)cc1
inactive: growth inhibition [1] -8.04% | growth inhibition [2] -0.095% | viability increase [3] -2.18% | viability [4] 99.5% | viability [5] 93.4% | RAM network inhibition [6] 7.98%

Cc1ccc2oc(=O)c3cnn(CC(=O)NCCc4ccsc4)c3c2c1
inactive: growth inhibition [1] 3.75% | growth inhibition [2] -1.42% | viability increase [3] -2.89% | viability [4] 90.7% | viability [5] 85.7% | RAM network inhibition [6] 3.42%

CCSC1=C(C#N)C(c2cccc(O)c2)CC(=O)N1 (stereo not given)
inactive: growth inhibition [1] -2.26% | growth inhibition [2] -11% | viability increase [3] -1.66% | viability [4] 98.2% | viability [5] 97.1% | RAM network inhibition [6] 3.85%

CCOc1ccc(N(CC(=O)NC(C)CC)S(=O)(=O)c2c(C)noc2C)cc1 (stereo not given)
inactive: growth inhibition [1] -4.58% | growth inhibition [2] -11.1% | viability increase [3] -0.76% | viability [4] 99.3% | viability [5] 93.1% | RAM network inhibition [6] 2.66%

CCCCCCSc1cc(C)nc2ncnn12
inactive: growth inhibition [1] -19% | growth inhibition [2] 2.92% | viability increase [3] -0.06% | viability [4] 93.6% | viability [5] 83.2% | RAM network inhibition [6] 0.21%

O=c1c2ccccc2nc2c3ccccc3ncn12
inactive: growth inhibition [1] -15.1% | growth inhibition [2] -15.2% | viability increase [3] -0.34% | viability [4] 103% | viability [5] 101% | RAM network inhibition [6] 6.01%
